Records with an inconclusive call do not appear. Activity calls are given as the source filed them.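 How the source made its calls: active means signal falls, and half-maximal potency stays within ten times the top tested dose in every run; inconclusive means runs disagree, or a flat partial drop, or a poor fit; inactive means inactive every run, flat, wrong way or too weak.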
Test system: not listed separately
Assay: cytotoxicity in HMLE_sh_eGFP control cells, dose response, counter-screen for breast cancer stem cell project, cell-based, luminescence, powder samples, set 4 (AID 504450)
Details: HMLE_sh_eGFP viability, CellTiter-Glo luminescence, 72 h; at 30 µM (top of the series)
In short: (§1)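 test system = HMLE breast epithelial cells expressing shRNA against eGFP (counterscreen line) | quantity = 2000 cells per well | incubation = ~72 h compound exposure, 37 °C | doses = 100 nL compound added by pin transfer per well | technique = CellTiter-Glo ATP luminescence, reagent diluted 1:3 in PBS, 12 min incubation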
For `O=C(Nc1nccs1)c1ccc(COc2ccccc2)o1`, the activity change, negative = viability loss was 5.29% (inactive). With `O=C(N/N=C/c1ccc[nH]1)C1CC1c1ccccc1` (stereo not drawn) the activity change, negative = viability loss was -2.24% (inactive). In the case of `CC(C)c1ccc(/C=C/C(=O)Nc2ncc[nH]2)cc1`, the activity change, negative = viability loss is reported as -18.2% (inactive). In the case of `Cc1cccc(C)c1OCC(=O)N/N=C/c1ccc[nH]1`, the activity change, negative = viability loss is reported as 8.5% (inactive). For `C/C(=C\c1ccccc1)C(=O)NC1=NCCS1`, the activity change, negative = viability loss was 12% (inactive). With `O=C(COc1ccc(Cl)cc1Cl)N/N=C/c1ccn[nH]1` the activity change, negative = viability loss was 6.79% (inactive). In the case of `O=C(N/N=C/c1ccn[nH]1)c1cc2ccccc2o1`, the activity change, negative = viability loss is reported as 16.4% (inactive). For `O=C(COc1c(Cl)cc(Cl)cc1Cl)N/N=C/c1ccn[nH]1`, the activity change, negative = viability loss was 0.468% (inactive). For `O=S(=O)(/C=C/c1ccccc1)NC1=NCCS1`, the activity change, negative = viability loss was 19.6% (inactive). In the case of `O=C(c1ccc(COc2ccccc2)o1)N1CCOCC1`, the activity change, negative = viability loss is reported as 5.39% (inactive). With `Cc1ccc(C)c(OCC(=O)N/N=C/c2ccc[nH]2)c1` the activity change, negative = viability loss was -10.1% (inactive). For `Cc1csc(NC(=O)c2ccc(CO)o2)n1`, the activity change, negative = viability loss was 13.5% (inactive). With `O=C(/C=C/c1ccc(Cl)cc1)NC1=NCCS1` the activity change, negative = viability loss was -4.58% (inactive). With `O=C(NC1=NCCS1)C1CC1c1ccccc1` (stereo not drawn) the activity change, negative = viability loss was 7.45% (inactive). For `O=C(NC1=NCCS1)/C(F)=C/c1ccccc1`, the activity change, negative = viability loss was 13.9% (inactive). In the case of `COc1ccccc1OCC(=O)N/N=C/c1ccc[nH]1`, the activity change, negative = viability loss is reported as 14.8% (inactive). In the case of `Cn1ccnc1NC(=O)c1ccc(COc2ccccc2)o1`, the activity change, negative = viability loss is reported as -18.4% (inactive). With `O=C(/C=C/c1ccc(C(F)(F)F)cc1)NC1=NCCS1` the activity change, negative = viability loss was 11.7% (inactive). For `COc1cccc(/C=C/C(=O)NC2=NCCS2)c1`, the activity change, negative = viability loss was 1.9% (inactive).

Test system: HMLE_sh_eGFP viability, CellTiter-Glo luminescence, 72 h
Assay: as above
Details: not given
In short: as §1
Work on `CC(C)c1ccc(/C=C/C(=O)N(C)Cc2ccccc2)cc1` yielded an AC50 of 9.01 µM. For `Cc1csc(NC(=O)c2ccc(COc3cccc(C(F)(F)F)c3)o2)n1`, the AC50 was 23.5 µM. For `Cc1csc(NC(=O)c2ccc(COc3ccccc3F)o2)n1`, the AC50 was 0.151 µM. In the case of `Cc1csc(NC(=O)c2ccc(COc3cccc(OC(F)(F)F)c3)o2)n1`, the AC50 is reported as 4.4 µM. For `CC(C)c1ccc(/C=C/C(=O)NCc2ccccc2)cc1`, the AC50 was 13.2 µM. With `Cc1csc(NC(=O)c2ccc(COc3ccc(C(F)(F)F)cc3)o2)n1` the AC50 was 2.92 µM. Compound `Cc1csc(NC(=O)c2ccc(COc3ccc(Cl)cc3)o2)n1` has an AC50 of 13 µM. Work on `CC[C@@H](C(=O)O)C1CC[C@H](C)C([C@@H](C)[C@H](O)[C@H](C)C(=O)[C@H](CC)C2O[C@]3(C=C[C@@H](O)[C@]4(CC[C@@](C)(C5CC[C@](O)(CC)[C@H](C)O5)O4)O3)[C@H](C)C[C@@H]2C)O1` (stereo partly drawn) yielded an AC50 of 0.007 µM. Work on `O=C(/C=C/c1cccc(Cl)c1)NC1=NCCS1` yielded an AC50 of 21.5 µM. In the case of `CC(C)c1ccc(/C=C/C(=O)Nc2nncs2)cc1`, the AC50 is reported as 9.97 µM. `O=C(COc1ccc2c(c1)OCO2)N/N=C/c1ccc[nH]1` gave an AC50 of 20.9 µM. `O=C(N/N=C/c1ccc[nH]1)C1COc2cc3ccccc3cc2O1` (stereo not drawn) showed an AC50 of 18.9 µM. Compound `Cc1csc(NC(=O)c2ccc(COc3ccccc3C(F)(F)F)o2)n1` has an AC50 of 0.057 µM. `Cc1csc(NC(=O)c2ccc(COc3cccc(C#N)c3)o2)n1` gave an AC50 of 15.4 µM. In the case of `COc1ccccc1OCc1ccc(C(=O)Nc2nc(C)cs2)o1`, the AC50 is reported as 8.54 µM. `Cc1csc(NC(=O)c2ccc(COc3cccc(F)c3)o2)n1` gave an AC50 of 21.5 µM. Work on `O=C(CSc1cc(Cl)ccc1Cl)N/N=C/c1ccc[nH]1` yielded an AC50 of 18 µM. In the case of `Cc1csc(NC(=O)c2ccc(COc3ccc(OC(F)(F)F)cc3)o2)n1`, the AC50 is reported as 13.2 µM. `Cc1csc(NC(=O)c2ccc(COc3cccc(Cl)c3)o2)n1` gave an AC50 of 6.6 µM. For `CC(C)c1ccc(/C=C/C(=O)Nc2nccs2)cc1`, the AC50 was 7.26 µM. For `Cc1csc(NC(=O)c2ccc(COc3ccc(C#N)cc3)o2)n1`, the AC50 was 12.7 µM. `Cc1csc(NC(=O)c2ccc(COc3ccccc3C#N)o2)n1` gave an AC50 of 3.69 µM. For `O=C(COc1ccc2ccccc2c1Br)N/N=C/c1ccc[nH]1`, the AC50 was 3.03 µM. With `O=C(COc1ccc(Cl)cc1Br)N/N=C/c1ccc[nH]1` the AC50 was 20.9 µM. In the case of `O=C(Nc1nc2cccc(Cl)c2s1)c1ccc(COc2ccccc2)o1`, the AC50 is reported as 9.36 µM. In the case of `Cc1csc(NC(=O)c2ccc(COc3ccccc3Cl)o2)n1`, the AC50 is reported as 0.163 µM. In the case of `Cc1csc(NC(=O)c2ccc(COc3ccccc3OC(F)(F)F)o2)n1`, the AC50 is reported as 0.38 µM. For `Cc1csc(NC(=O)c2ccc(COc3ccc(F)cc3)o2)n1`, the AC50 was 28.5 µM. `CC(C)(C)c1ccc(/C=C/C(=O)NC2=NCCS2)cc1` gave an AC50 of 20.6 µM. Compound `CC(C)c1ccc(/C=C/C(=O)Nc2nccn2C)cc1` has an AC50 of 5.97 µM. `CC(C)(C)c1ccc(C2CC2C(=O)N/N=C/c2ccc[nH]2)cc1` (stereo not drawn) gave an AC50 of 2.14 µM. Work on `COc1cccc(OCc2ccc(C(=O)Nc3nc(C)cs3)o2)c1` yielded an AC50 of 1.59 µM. Work on `O=C(Nc1ccccn1)c1ccc(COc2ccccc2)o1` yielded an AC50 of 29.7 µM. `CC(C)c1ccc(/C=C/C(=O)Nc2ccccn2)cc1` showed an AC50 of 14.8 µM.
